Test results: publication PMC9157583 (Alzheimer's & Dementia : Translational Research & Clinical …, 2022)
Several values for one entry are separate records, joined by “and”; a condition that tells them apart may be missing. Equal entries are not always repeated. Where two headings read alike, the source gives them in different places.

What was measured:
Abl/SRC = settings: cited from earlier work
alpha‐synuclein oligomer = assay: Oligomeric alpha‐synuclein ELISA in CSF and plasma; format: in vivo, human; settings: CSF or plasma, bosutinib vs placebo
Method in brief: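 Oligomeric alpha-synuclein in CSF and plasma was quantified with a commercial quantitative ELISA kit per the manufacturer's protocol. Samples were drawn at baseline and week 12 from DLB participants on oral test compound 100 mg daily or matching placebo, 1–4 h after dosing and ~2 h after the last levodopa dose.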

[1] = test system: Aβ40, Aβ42, total tau, p‐tau 181; assay: Aβ40, Aβ42, total tau, and p‐tau 181 ELISA in CSF and plasma; format: in vivo, human; settings: CSF or plasma, bosutinib vs placebo
Method in brief: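 Plasma (10 mL blood) and lumbar-puncture CSF (~15 mL) were taken at baseline and at week 12 from DLB participants randomized 1:1 to oral test compound 100 mg daily or placebo. Sampling was 1–4 h post-dose, ~2 h after the last levodopa dose. Aβ40, Aβ42, total tau and p-tau181 were measured by Milliplex ELISA, with CSF and plasma run in parallel using the same reagents.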

[2] = test system: individuals with dementia with Lewy bodies; assay: Exploratory clinical assessments; format: in vivo, human; settings: change 12 week‐ baseline, bosutinib 100 mg vs. placebo; interval in brackets
[3] = Pharmacokinetics: bosutinib concentration in plasma of DLB participants; format: in vivo, human; settings: for Tmax / AUC / Cmax: human; for AUC: AUC0‐4, plasma
alpha‐synuclein = assay: Total alpha‐synuclein ELISA in CSF and plasma; format: in vivo, human; settings: bosutinib 100 mg compared to placebo, 12 weeks
Method in brief: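 Total alpha-synuclein in CSF and plasma was measured by solid-phase sandwich ELISA per the kit protocol, and the CSF/plasma ratio was calculated from the two levels. Samples were taken at baseline and week 12 from DLB participants given oral test compound 100 mg daily or placebo. Changes were compared within groups by one-tailed paired Wilcoxon test and between groups by one-tailed Welch t-test.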

[4] = test system: individuals with dementia with Lewy bodies; format: in vivo, human; settings: bosutinib 100 mg once daily, 12 weeks
Src = Src (Homo sapiens, UniProt P12931); assay: Phospho‐Src; format: in vivo; settings: bosutinib 100 mg compared to placebo, 12 weeks
Method in brief: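 Phospho-Src was assayed with a PathScan sandwich ELISA. CSF or plasma was added to wells coated with rabbit polyclonal antibody that captures Src phosphorylated at Tyr416. Samples came from DLB participants at baseline and after 12 weeks of oral test compound 100 mg daily or placebo. Within-group changes used a one-tailed paired Wilcoxon test; between-group changes used a one-tailed Welch-corrected unpaired t-test.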

[5] = cited from earlier work
[6] = test system: dopamine metabolites DOPAC and HVA; assay: Quantification of dopamine metabolites DOPAC and HVA; format: in vivo, human; settings: bosutinib 100 mg compared to placebo, 12 weeks
Method in brief: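 CSF DOPAC and HVA were derivatized with benzoyl chloride and quantified by UHPLC-MS/MS. CSF was obtained by lumbar puncture at baseline and week 12, 1–4 h after oral test compound 100 mg daily or placebo and ~2 h after the last levodopa dose. Values were given as mean ± SD, with one-sided tests at 5% type I error and 90% CI.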

[7] = for AUC / Cmax / Tmax: human, in vivo, po; for AUC: AUC0‐4, CSF
[8] = open label study, 12 months; cited from earlier work
[9] = 100 mg, 12 weeks vs single dose
[10] = plasma, single oral dose 500 mg, normal individuals, n = 6
[11] = CSF, 100 mg, 12 weeks vs single dose
[12] = 100 mg, CSF, multiple oral doses 100 mg once daily, 12 weeks
[13] = 100 mg, CSF, single oral dose 100 mg
[14] = 200 mg, CSF, single oral dose 200 mg

Sequence of Src (P12931 whole entry): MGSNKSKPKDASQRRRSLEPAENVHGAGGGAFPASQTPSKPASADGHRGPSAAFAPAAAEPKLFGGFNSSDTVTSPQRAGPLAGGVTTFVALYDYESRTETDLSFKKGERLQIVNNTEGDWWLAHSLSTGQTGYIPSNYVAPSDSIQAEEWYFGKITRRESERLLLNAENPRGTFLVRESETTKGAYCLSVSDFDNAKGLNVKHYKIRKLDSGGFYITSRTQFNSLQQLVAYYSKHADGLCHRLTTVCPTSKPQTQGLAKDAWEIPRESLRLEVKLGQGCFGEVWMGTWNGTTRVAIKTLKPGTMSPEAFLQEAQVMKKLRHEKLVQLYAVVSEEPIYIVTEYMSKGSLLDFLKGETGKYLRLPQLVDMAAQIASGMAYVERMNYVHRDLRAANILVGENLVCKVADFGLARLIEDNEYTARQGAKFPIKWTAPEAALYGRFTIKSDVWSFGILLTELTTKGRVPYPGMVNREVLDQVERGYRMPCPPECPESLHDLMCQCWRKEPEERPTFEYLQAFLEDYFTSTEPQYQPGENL

For `COc1cc(Nc2c(C#N)cnc3cc(OCCCN4CCN(C)CC4)c(OC)cc23)c(Cl)cc1Cl` [Bosutinib, Bosutinib monohydrate], the IC50 (Abl/SRC) is listed as 1.2 nM, the “Oligomeric alpha‐synuclein” value (alpha‐synuclein oligomer) is listed as “no differences” and the Aβ40 [1] is listed as “no differences”. For the same molecule, the Aβ42 [1] was “no differences”, the Total tau [1] was “no differences” and the “p‐tau181” value [1] was “no differences”. The “Alzheimer's Disease Assessment Scale–Cognitive subscale (ADAS‐Cog)” value [2] was −0.66 (−4.67, 3.33), the “Clinician Assessment of Fluctuation (CAF)” value [2] was 1 (−2,3) and the “Irritability and Apathy Scale (IAS)‐_Participant_APATHY” value [2] was 0 (−3, 4). For the same molecule, the “Irritability and Apathy Scale (IAS)‐_Participant_IRRITABILITY” value [2] was 0 (−2, 3), the “Irritability and Apathy Scale (IAS)‐_Partner_APATHY” value [2] was −1 (−4, 2) and the “Irritability and Apathy Scale (IAS)‐_Partner_IRRITABILITY” value [2] was 1 (−1, 4). For the same molecule, the “Montreal Cognitive Assessment (MoCA)” value [2] was 0 (−1, 2), the “Neuropsychiatric Inventory (NPI) frequency x severity” value [2] was 0 (−8, 9) and the “Neuropsychiatric Inventory (NPI)_Caregiver Distress” value [2] was 2 (−1, 6). For the same molecule, the “Problem Behaviours Assessment (PBA)” value [2] was 1 (−14, 10), the “Timed Up and Go” value [2] was 0 (−3, 2) and the “Unified Parkinson's Disease Rating Scale (Activities of Daily Living)‐Part II” value [2] was −1 (−3, 2). For the same molecule, the “Unified Parkinson's Disease Rating Scale (Motor)‐Part III” value [2] was 0 (−4, 4), the “Unified Parkinson's Disease Rating Scale (SUM Part II+III)” value [2] was −1 (−6, 5) and the “Unified Parkinson's Disease Rating Scale (UPDRS‐Cognition)‐Part I” value [2] was 0 (−2, 1). The “Unified Parkinson's Disease Rating Scale (total Part I+III)” value [2] was −2 (−7, 6), the “Increase of plasma exposure (AUC0‐4), multiple doses compared to a single dose” value [3, 9] was about 3 fold and the “Increase of plasma level (Cmax), multiple doses compared to a single dose” value [3, 9] was “more than 2 fold”. For the same molecule, the Tmax ([3]; oral, Tmax in the current study, between 0 and 4 hours, current study) was 3 to 4 h, the AUC ([3]; po, 100 mg, multiple oral doses 100 mg once daily, 12 weeks) was 73.1 ng·h/mL and 0.138 µM·h and the AUC ([3]; po, 100 mg, single oral dose 100 mg) was 25 ng·h/mL and 0.0479 µM·h. For the same molecule, the Cmax ([3]; po, 100 mg, multiple oral doses 100 mg once daily, 12 weeks, n = 13) was 29.9 ng/mL and 56.4 nM, the Cmax ([3]; po, 100 mg, single oral dose 100 mg, n = 9) was 13.5 ng/mL and 25.5 nM and the Tmax ([3]; po, 100 mg, Tmax, multiple oral doses 100 mg once daily, 12 weeks) was 4 h. The Tmax ([3]; po, 100 mg, Tmax, single oral dose 100 mg, sampling 0 to 4 hours) was 3 h, the AUC ([3]; po, 200 mg, single oral dose 200 mg) was 36.9 ng·h/mL and 0.0696 µM·h and the Cmax ([3]; po, 200 mg, single oral dose 200 mg, n = 9) was 19.6 ng/mL and 37 nM. For the same molecule, the “CSF alpha‐synuclein level” value (alpha‐synuclein; CSF, Figure 2I) was “significantly reduced”, the “CSF:plasma of alpha‐synuclein” value (alpha‐synuclein; Figure 2K) was “reduced” and the “Prolongation of QTc intervals” value [4] was “no prolongation of QTc intervals”. The “Serious adverse events (SAEs)” value [4] was “no serious adverse events”, the Total dropped out ([4]; DLB, N = 13, number (%)) was 0 (0%) and the “Adverse event: Dizziness, number of events (%)” value ([4]; N = 13) was 1 (7.7%). The “Adverse event: Falls, number of events (%)” value ([4]; N = 13) was 3 (23.1%), the “Adverse event: Flu, number of events (%)” value ([4]; N = 13) was 0 (0%) and the “Adverse event: Impaction, number of events (%)” value ([4]; N = 13) was 0 (0%). The “Adverse event: Liver transaminases, number of events (%)” value ([4]; N = 13) was 1 (7.7%), the “Adverse event: Pain, number of events (%)” value ([4]; N = 13) was 3 (23.1%) and the “Adverse event: Post‐lumbar puncture headache, number of events (%)” value ([4]; N = 13) was 1 (7.7%). For the same molecule, the “Adverse event: Upper respiratory infection, number of events (%)” value ([4]; N = 13) was 0 (0%), the “Adverse event: Urinary incontinence, number of events (%)” value ([4]; N = 13) was 1 (7.7%) and the “Adverse event: Urinary tract infection, number of events (%)” value ([4]; N = 13) was 1 (7.7%). The “Total number of adverse events (AEs)” value ([4]; N = 13, 9 in placebo, P = 0.68) was 11, the “CSF p‐Src” value (Src; CSF, Figure 2D) was “could not demonstrate differences” and the “Plasma active Src phosphorylated at Tyr416” value (Src; plasma, Figure 2C) was “significantly reduced”. For the same molecule, the “Tmax in previous studies” value ([5]; between 0 and 24 hours) was “around 6 hours”, the “AUC0‐24” value [5, 10] was 2190 ± 661 ng/h/mL and the Tmax [5, 10] was 3.50 (2.00–6.00) hrs. The “CSF DOPAC level” value ([6]; CSF, Figure 2E) was “no statistically significant difference”, the “CSF HVA level” value ([6]; CSF, Figure 2F) was “no statistically significant difference” and the “Plasma DOPAC level” value ([6]; plasma, Figure 2G) was “significantly reduced”. For the same molecule, the “Plasma HVA level” value ([6]; plasma, Figure 2H) was “significantly reduced”, the “Increase of CSF exposure (AUC0‐4), multiple doses compared to a single dose” value [7, 11] was 10 fold and the “Increase of CSF level (Cmax), multiple doses compared to a single dose” value [7, 11] was 9 fold. For the same molecule, the AUC ([7]; 100 mg, multiple oral doses 100 mg once daily, 12 weeks) was 1.15 ng·h/mL and 0.00216 µM·h, the AUC ([7]; 100 mg, single oral dose 100 mg) was 0.14 ng·h/mL and 0.00026 µM·h and the Cmax [7, 12] was 0.94 ± 0.32 nM. It also gave a Cmax ([7]; 100 mg, CSF, multiple oral doses 100 mg once daily, 12 weeks, n = 13) of 0.5 ± 0.17 ng/mL, a Cmax [7, 13] of 0.11 ± 0.08 nM and a Cmax ([7]; 100 mg, CSF, single oral dose 100 mg, n = 9) of 0.06 ± 0.04 ng/mL. The Tmax [7, 12] was 3 h, the Tmax [7, 13] was 2 h and the AUC ([7]; 200 mg, single oral dose 200 mg) was 0.24 ng·h/mL and 0.00044 µM·h. It also gave a Cmax [7, 14] of 0.25 ± 0.09 nM, a Cmax ([7]; 200 mg, CSF, single oral dose 200 mg, n = 9) of 0.13 ± 0.06 ng/mL and a Tmax [7, 14] of 4 h. The “Repeatable Battery for the Assessment of Neuropsychological Status (RBANS)” value [8] was “less decline”.
